The nature of the data set: 15N relaxation, tumbling correlation time. Format: physicochemical, murine. Particulars: 15N relaxation (R2/R1), free protein, 600 MHz, 295 K. A digest of the protocol:
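Uniformly ¹⁵N-labelled domain expressed in E. coli BL21(DE3) on ¹⁵NH₄Cl minimal medium. Typical sample 0.3–0.4 mM in 20 mM sodium phosphate pH 6.3, 0.15 M NaCl, 2 mM DTT, 50 μM ZnCl₂. R1 sampled at 13 delays (50–2000 ms), R2 at 11 (12–244 ms), with heating compensation, random order and 2.5 s recovery. Duplicates fitted to two-parameter exponentials. τc from R2/R1, using non-overlapped residues with hetNOE > 0.65.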

B1: PHDVC5HCHNSD1: Murine NSD1 PHDvC5HCH (Glu2117–Asp2207), tandem domain, human residue numbering Glu2116–Asp2206 (protein, UniProt O88491 2117-2207, looked up, fragment)
chain: REYVPPTATSPPSPGTQPKEQSSEMATQGPKKSDQPPTDATQLLPLSKKALTGSCQRPLLPERPPERTDSSSHLLDRIRDLAGSGTKSQSL
Turning to B1, the “correlation time (free)” value came to 7.96±0.41 ns.

The record behind these values is PMC4838375 (Nucleic Acids Research, 2016).
